The results in this text go back to ChEMBL document CHEMBL4342521 (J Med Chem, 2020).

The subject of data set [1] is MV4-11. Briefly: Induction of apoptosis in human MV4-11 cells harboring wild type p53/FLT3-ITD mutant assessed as cleavage of pro-caspase 3 at 50 to 200 nM after 24 hrs by Western blot analysis. The class given is functional, cell-based. Put shortly: (§1)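 Cells (1,500,000 per well) grown 12 h, then drug-treated as specified. Lysed in RIPA buffer, sonicated, centrifuged, protein normalized by BCA. Run on 4–12% Bis-Tris gels in MES, transferred, probed overnight at 4 °C with primary antibodies at 1/1000. Actin served as reference for LC3-II quantitation.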
Background: A western blot detects proteins with antibodies after separation by electrophoresis.

The next data set deals with HL-60. Put plainly: Induction of apoptosis in p53 null human HL60 cells harboring wild type FLT3 assessed as cleavage of pro-caspase 3 at 50 to 200 nM after 24 hrs by Western blot analysis. Type of data set: functional, cell-based. Put shortly:
as §1

For a further data set, the system named is MDA-MB-435. Put plainly: Antiproliferative activity against human MDA-MB-435 cells assessed as reduction in cell viability after 48 hrs by CellTiter-Blue assay. The class given is functional. As to conditions: MDA-MB-435, 48 h, read-out: LC50 (the source's name). Put shortly:
(§2)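 Cells grown in RPMI1640 with 10% FBS at 37 °C, 5% CO₂. 5,000–10,000 cells/well were pre-incubated overnight, and a time-zero CellTiter-Blue read was taken. Six 10-fold dilutions (top final 10 μM) were applied for 48 h, followed by 0.125 mg/mL CellTiter-Blue for 2–4 h. Resorufin fluorescence was read at ex 560/em 590 nm. […] Triplicates.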

In another data set the test system is HCT-15. Briefly: Antiproliferative activity against human HCT15 cells assessed as reduction in cell viability after 48 hrs by CellTiter-Blue assay. Type of data set: functional. As to conditions: HCT-15, 48 h, read-out: LC50 (the source's name). In short, it runs like this: as §2
In general terms: Resazurin is reduced to fluorescent resorufin, in cell work by metabolically active cells.

Data set [2] relates to MV4-11. Briefly: Induction of autophagy in human MV4-11 cells harboring wild type p53/FLT3-ITD mutant assessed as LC-3 degradation at 50 to 200 nM after 24 hrs by Western blot analysis. The class given is functional, cell-based. Put shortly:
as §1

Data set [3] deals with MV4-11. Briefly: Induction of apoptosis in human MV4-11 cells harboring wild type p53/FLT3-ITD mutant assessed as XIAP degradation at 50 to 200 nM after 24 hrs by Western blot analysis. The class given is functional, cell-based. Put shortly: as §1
A further data set relates to RXF 393. Briefly: Antiproliferative activity against human RXF393 cells assessed as reduction in cell viability after 48 hrs by CellTiter-Blue assay. The class given is functional. The note with it: RXF 393, 48 h, read-out: LC50 (the source's name). In short, it runs like this: as §2
Data set [4] concerns MV4-11. Briefly: Inhibition of autophagy in human MV4-11 cells assessed as cell death at 200 nM after 24 hrs in presence of 5 uM of chloroquine by CellTiter-blue dye based spectrophotometric analysis. Type of data set: functional. Put shortly:
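MV4-11 cells grown 12 h, then given 200 nM test agent alone or with z-VAD, chloroquine (5 μM) or wortmannin (100 nM) for 24 h. Viability by CellTiter-Blue (0.125 mg/mL, 2–4 h), resorufin fluorescence 560/590 nm, compared with t = 0 wells; n = 3.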

The next data set has as its system SK-MEL-28. Put plainly: Antiproliferative activity against human SK-MEL-28 cells assessed as reduction in cell viability after 48 hrs by CellTiter-Blue assay. Type of data set: functional. As to conditions: SK-MEL-28, 48 h, read-out: LC50 (the source's name). Put shortly: as §2
The subject of the next data set is M14. Put plainly: Antiproliferative activity against human M14 cells assessed as reduction in cell viability after 48 hrs by CellTiter-Blue assay. The note with it: M14, 48 h, read-out: LC50 (the source's name). Type of data set: functional. Put shortly: as §2
Data set [5] has as its system MV4-11. Briefly: Inhibition of p53 degradation in human MV4-11 cells harboring wild type p53/FLT3-ITD mutant assessed as cleavage of pro caspase-3 at 100 nM after 24 hrs in presence of MDM2 inhibitor RG7388 by Western blot analysis. Type of data set: functional, cell-based. In short, it runs like this:
as §1

Data set [6] in a line: Cmax in CD1 mouse at 20 mg/kg, po via gavage after 24 hrs by LC-MS/MS analysis. Type of data set: ADME, organism-based. More on the design: dose 20 mg/kg, route oral. The note with it: in vivo. Put shortly:
(§3)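 Male CD-1 mice, fasted overnight, 3 per route; compound in PBS with 5% DMSO, iv bolus 5 mg/kg or oral gavage 20 mg/kg. Blood sampled at 5, 15, 30 min and 1–24 h. Plasma protein-precipitated with acetonitrile plus internal standard, quantified by LC-MS/MS (MRM). AUC by linear trapezoidal method; parameters by non-compartmental analysis.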

Data set [7] deals with MV4-11. Briefly: Inhibition of ERK phosphorylation in human MV4-11 cells harboring wild type p53/FLT3-ITD mutant at 50 to 200 nM after 24 hrs by Western blot analysis. Type of data set: cell-based. In short, it runs like this: as §1
A further data set has as its system UO-31. Put plainly: Antiproliferative activity against human UO31 cells assessed as reduction in cell viability after 48 hrs by CellTiter-Blue assay. The note with it: UO-31, 48 h, read-out: LC50 (the source's name). Type of data set: functional. Put shortly:
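NCI-60 panel lines grown in RPMI1640 with 10% FBS at 37 °C, 5% CO₂. Seeded at 5,000–10,000 cells/well and pre-incubated overnight. Exposed for 48 h to six 10-fold dilutions (top final 10 μM), with a time-zero plate read at dosing. CellTiter-Blue (0.125 mg/mL) for 2–4 h, fluorescence 560/590 nm, triplicate curves.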

Data set [8] has as its target Aminopeptidase N (Sus scrofa) (UniProt P15145). Briefly: Inhibition of porcine kidney microsomal APN at 10 uM using L-leucine-p-nitroanilide as substrate preincubated for 5 mins followed by substrate addition and measured after 30 mins by microplate reader analysis. Type of data set: subcellular. The note with it: Sus scrofa domesticus. Put shortly:
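Porcine kidney microsomal aminopeptidase (CD13) with test agent (final 50 and 10 μM; bestatin 10 μM as reference), 5 min, then L-leucine-p-nitroanilide added. Incubated 30 min at 37 °C; absorbance read at 405 nm.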

In another data set the test system is ACHN. Briefly: Antiproliferative activity against human ACHN cells assessed as reduction in cell viability after 48 hrs by CellTiter-Blue assay. As to conditions: read-out: LC50 (the source's name). The class given is functional. Put shortly: as §2
Data set [9] in a line: AUC (0 to infinity) in CD1 mouse at 20 mg/kg, po via gavage after 24 hrs by LC-MS/MS analysis. The class given is ADME, organism-based. More on the design: dose 20 mg/kg, time infinity, route oral. The note with it: in vivo. In short, it runs like this: as §3
The next data set relates to RS4-11. Briefly: Down regulation of STAT5 expression in human RS4:11 cells harboring wild type p53/FLT3 assessed as cleavage of pro-caspase 3 at 50 to 200 nM after 24 hrs by Western blot analysis. The class given is functional, cell-based. Put shortly: as §1
A short description of data set [10]: Oral bioavailability in CD1 mouse at 20 mg/kg dosed via gavage after 24 hrs by LC-MS/MS analysis. The class given is ADME, organism-based. The note with it: in vivo. Put shortly:
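Male CD-1 mice (n = 3) were fasted overnight and given compound in PBS with 5% DMSO, 5 mg/kg iv bolus or 20 mg/kg by gavage. Blood was sampled from 5 min to 24 h. Plasma was protein-precipitated with acetonitrile containing internal standard and quantified by LC-MS/MS (MRM). AUC was calculated by the linear trapezoidal method and parameters by non-compartmental analysis.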

The subject of another data set is BT-549. Briefly: Antiproliferative activity against human BT549 cells assessed as reduction in cell viability after 48 hrs by CellTiter-Blue assay. The class given is functional. As to conditions: BT-549, 48 h, read-out: LC50 (the source's name). Put shortly:
as §2

The test system of another data set is LOX IMVI. Put plainly: Antiproliferative activity against human LOXIMVI cells assessed as reduction in cell viability after 48 hrs by CellTiter-Blue assay. The class given is functional. As to conditions: read-out: LC50 (the source's name). In short, it runs like this: as §2
The next data set relates to SR. Briefly: Induction of apoptosis in human SR cells harboring wild type p53 assessed as pro-caspase 3 cleavage at 50 to 200 nM after 24 hrs by Western blot anlaysis. The class given is functional, cell-based. In short, it runs like this:
as §1

The structures appear in SMILES notation. The source made the active and inactive calls. No cut-off for these calls is given here.

As usually defined, the Cmax is the highest concentration seen after dosing. Broadly, the AUC is the area under the concentration-time curve, a measure of exposure.

Sequence of Aminopeptidase N (Sus scrofa) (P15145 whole entry): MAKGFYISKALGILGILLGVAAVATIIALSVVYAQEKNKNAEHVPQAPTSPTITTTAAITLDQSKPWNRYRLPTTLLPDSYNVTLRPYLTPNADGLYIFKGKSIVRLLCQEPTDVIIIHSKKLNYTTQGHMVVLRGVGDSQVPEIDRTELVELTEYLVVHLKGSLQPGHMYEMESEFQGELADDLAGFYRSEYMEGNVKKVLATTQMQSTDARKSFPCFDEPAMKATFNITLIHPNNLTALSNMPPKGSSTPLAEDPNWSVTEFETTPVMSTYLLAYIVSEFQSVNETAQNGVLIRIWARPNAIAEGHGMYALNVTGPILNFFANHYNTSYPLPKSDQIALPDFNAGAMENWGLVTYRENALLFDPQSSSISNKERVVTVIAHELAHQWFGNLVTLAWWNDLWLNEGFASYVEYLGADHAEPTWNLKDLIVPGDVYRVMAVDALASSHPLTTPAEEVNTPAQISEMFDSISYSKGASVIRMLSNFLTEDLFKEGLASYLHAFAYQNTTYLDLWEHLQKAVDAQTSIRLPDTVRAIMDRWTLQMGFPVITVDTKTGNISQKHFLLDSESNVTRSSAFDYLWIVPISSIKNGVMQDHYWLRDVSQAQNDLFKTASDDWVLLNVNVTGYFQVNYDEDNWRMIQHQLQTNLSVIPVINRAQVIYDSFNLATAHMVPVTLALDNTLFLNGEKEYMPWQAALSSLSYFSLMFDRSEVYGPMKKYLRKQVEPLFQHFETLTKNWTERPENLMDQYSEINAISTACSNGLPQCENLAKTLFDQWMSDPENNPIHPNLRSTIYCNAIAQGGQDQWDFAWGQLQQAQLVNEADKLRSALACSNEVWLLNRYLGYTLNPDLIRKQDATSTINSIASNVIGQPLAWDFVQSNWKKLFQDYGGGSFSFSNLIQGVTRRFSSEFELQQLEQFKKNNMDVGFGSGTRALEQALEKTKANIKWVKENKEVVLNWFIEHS

Take `CCCNNC(=O)/C=C/c1ccc(CNCCc2c(C)[nH]c3ccccc23)cc1.O=C(O)C(F)(F)F`: the outcome in the data set with MV4-11 [1], in the data set with MV4-11 [2] and in the data set on MV4-11 [3] was Active. For the same molecule, the outcome with HL-60, with RS4-11 and in the data set on SR was inactive. Besides, the CC50 in the data set with MDA-MB-435 was more than 10 µM; with HCT-15 it was more than 10 µM; in the data set with RXF 393 it was 0.666 µM; in the data set with SK-MEL-28, 0.893 µM; in the data set on M14, more than 10 µM; in the data set with UO-31, more than 10 µM. Also, the results for the CC50 in the data set on ACHN, in the data set on BT-549 and with LOX IMVI were more than 10 µM, more than 10 µM and 0.537 µM, respectively. The inhibition entry (in the data set on MV4-11 [4]; in data set [8]) was “inactive” throughout. Besides, the inhibition result with MV4-11 [5] and with MV4-11 [7] was “Active” in each case. The same molecule displayed a Cmax in data set [6] of 45.1 ng/mL. Further, the AUC in data set [9] came to 265 ng·h/mL. Besides, the F in [10] was found to be 19.8%.
